Measured values taken from ChEMBL document CHEMBL1155199, “Synthesis of 6-aminomethyl derivatives of benzopyran-4-one with dual biological properties: anti-inflammatory-analgesic and antimicrobial” (Eur J Med Chem, 2009).
In brackets after ≈: the same amount, converted by molar mass.

Columns and labels:
Rhizopus arrhizus = assay: Antifungal activity against Rhizopus oryzae NRRL 21498; assay type: functional
Procedure, shortened: (§1)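 Antifungal screen against R. oryza NRRL-21498 and P. citrum NCIM-768 with fluconazole as reference. Compounds that inhibited growth of one or more organisms were taken forward to MIC determination, reported in µg/mL.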

Rattus norvegicus [1] = assay: Gastrointestinal toxicity in Albino rat assessed as severity index at 60 mg/kg, po after 17 hrs relative to control; assay type: organism-based; parameters: dose 60 mg/kg, route oral; settings: in vivo
Procedure, shortened: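 Rats fasted 24 h (water allowed), then dosed orally at 60 mg/kg as a suspension in 1% methyl cellulose; controls received vehicle alone. Normal diet for 17 h after dosing. Stomach mucosa examined under a magnifying glass and scored: 0.5 redness, 1.0 spot ulcers, 1.5 haemorrhagic streaks, 2.0 ulcers >3 but <5, 3.0 ulcers >5. Severity index is the group mean score minus the control mean. Data are mean ± S.E.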

Penicillium citrinum = assay: Antifungal activity against Penicillium citrinum NCIM 768; assay type: functional; procedure, shortened: as §1
Rattus norvegicus [2] = assay: Antiinflammatory activity in Wistar albino rat assessed as inhibition of carrageenan-induced paw edema at 20 mg/kg, po administered 30 mins before carrageenan challenge measured after 3 hrs relative to ibuprofen; assay type: functional
Procedure, shortened: (§2)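 Wistar albino rats (180–200 g), either sex, randomized into groups of six. Dosed 20 mg/kg p.o.; controls received 0.5% CMC. 30 min later, 0.1 mL 0.1% carrageenan in sterile 0.9% NaCl injected subplantar into the right hind paw. Paw volume read by plethysmometer at 2 and 3 h. Expressed as % inhibition, mean ± SEM, ANOVA with post hoc test.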

Escherichia coli = assay: Antibacterial activity against Escherichia coli ATCC 8739 by turbidity method; assay type: functional
Mus musculus = assay: Analgesic activity in Swiss albino mouse assessed as protection against acetic acid-induced writhing at 20 mg/kg, po administered 1 hr before acetic acid challenge measured for 5 to 15 mins; assay type: functional
Procedure, shortened: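 Swiss albino mice (25–30 g), either sex, groups of six, habituated individually 30 min in test cage. Test agents 20 mg/kg suspended in 1.0% CMC given orally; controls received CMC only. 1 h later, 0.10 mL 1% aqueous acetic acid injected i.p. to induce writhing. Data are mean ± S.E., one-way ANOVA with post hoc test.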

Rattus norvegicus [3] = assay: Effect on lipid peroxidation in Albino rat gastric mucosa assessed as malondialdehyde level per mg of protein at 60 mg/kg, po after 17 hrs relative to ibuprofen; assay type: ADME, organism-based; parameters: dose 60 mg/kg, route oral; settings: in vivo
Procedure, shortened: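 Lipid peroxidation measured by the Ohkawa thiobarbituric acid–MDA colorimetric method. Tubes were heated 30 min at 80 °C in a shaking water bath, chilled 10 min in ice water, and centrifuged at 3000 rpm for 15 min. Supernatant absorbance was read at 540 nm against a blank. Results are nmol MDA/mg protein, mean ± S.E.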

Staphylococcus aureus = assay: Antibacterial activity against Staphylococcus aureus ATCC 29737 by turbidity method; assay type: functional
Rattus norvegicus [4] = assay: Antiinflammatory activity in Wistar albino rat assessed as inhibition of carrageenan-induced paw edema at 20 mg/kg, po administered 30 mins before carrageenan challenge measured after 2 hrs relative to ibuprofen; assay type: functional; procedure, shortened: as §2

Structure (SMILES) | MIC (Rhizopus arrhizus) [mg/L] | Activity (Rattus norvegicus [1]) | MIC (Penicillium citrinum) [mg/L] | inhibition in vivo at 20 mg/kg (Rattus norvegicus [2]) [%] | MIC (Escherichia coli) [mg/L] | Activity (Mus musculus) [%] | Activity (Rattus norvegicus [3]) [nmol] | MIC (Staphylococcus aureus) [mg/L] | inhibition in vivo at 20 mg/kg (Rattus norvegicus [4]) [%]
COc1ccc(-c2cc(=O)c3cc(CN4CCNCC4)ccc3o2)cc1 | 50 (≈ 143 µM) | 0.4 | > 100 | 68.9 | 50 (≈ 143 µM) | 40.36 | 0.599 | 50 (≈ 143 µM) | 39.5
COc1ccc(-c2cc(=O)c3cc(CNc4ccc(S(N)(=O)=O)cc4)ccc3o2)cc1 | 10 (≈ 22.9 µM) | – | 25 (≈ 57.3 µM) | 60.5 | 50 (≈ 115 µM) | – | – | 25 (≈ 57.3 µM) | 25.3
COc1ccc(-c2cc(=O)c3cc(CNc4ccc(S(N)(=O)=O)cc4)ccc3o2)cc1OC | 10 (≈ 21.4 µM) | – | 10 (≈ 21.4 µM) | 60.5 | 10 (≈ 21.4 µM) | – | – | 25 (≈ 53.6 µM) | 27.1
COc1ccc(-c2cc(=O)c3cc(CN4CCOCC4)ccc3o2)cc1 | 10 (≈ 28.5 µM) | 0.2 | 10 (≈ 28.5 µM) | 75.3 | 10 (≈ 28.5 µM) | 50.8 | 0.526 | 10 (≈ 28.5 µM) | 62.7
COc1ccc(-c2cc(=O)c3cc(CN(C)C)ccc3o2)cc1OC | 10 (≈ 29.5 µM) | – | 50 (≈ 147 µM) | 51 | 25 (≈ 73.7 µM) | – | – | 25 (≈ 73.7 µM) | 29.8
NS(=O)(=O)c1ccc(NCc2ccc3oc(-c4ccccc4Cl)cc(=O)c3c2)cc1 | > 100 | – | 25 (≈ 56.7 µM) | 58.2 | 50 (≈ 113 µM) | – | – | 50 (≈ 113 µM) | 32.2
COc1ccc(-c2cc(=O)c3cc(CNc4ccc(C)cc4)ccc3o2)cc1OC | 25 (≈ 62.3 µM) | – | 25 (≈ 62.3 µM) | 50.8 | 50 (≈ 125 µM) | – | – | 25 (≈ 62.3 µM) | 18.7
O=c1cc(-c2ccccc2Cl)oc2ccc(CN3CCNCC3)cc12 | 50 (≈ 141 µM) | 0.3 | 50 (≈ 141 µM) | 73.9 | > 100 | 48.39 | 0.403 | > 100 | 56
COc1ccc(-c2cc(=O)c3cc(CN(C)C)ccc3o2)cc1 | 10 (≈ 32.3 µM) | – | 50 (≈ 162 µM) | 53.1 | 50 (≈ 162 µM) | – | – | 50 (≈ 162 µM) | 36
COc1ccc(-c2cc(=O)c3cc(CCl)ccc3o2)cc1OC | 10 (≈ 30.2 µM) | – | > 100 | 49.4 | 50 (≈ 151 µM) | – | – | 10 (≈ 30.2 µM) | 33.3
CN(C)Cc1ccc2oc(-c3ccccc3Cl)cc(=O)c2c1 | > 100 | – | > 100 | 54.3 | 50 (≈ 159 µM) | – | – | > 100 | 36.2
O=c1cc(-c2ccccc2Cl)oc2ccc(CN3CCOCC3)cc12 | 25 (≈ 70.3 µM) | 0.1 | 25 (≈ 70.3 µM) | 82.5 | > 100 | 54.81 | 0.352 | 50 (≈ 141 µM) | 64.4
Cc1ccc(NCc2ccc3oc(-c4ccccc4Cl)cc(=O)c3c2)cc1 | 50 (≈ 133 µM) | – | > 100 | 52.7 | > 100 | – | – | > 100 | 19.8
COc1ccc(-c2cc(=O)c3cc(CNc4ccc(C)cc4)ccc3o2)cc1 | 50 (≈ 135 µM) | – | > 100 | 51 | 50 (≈ 135 µM) | – | – | 50 (≈ 135 µM) | 18.7
COc1ccc(-c2cc(=O)c3cc(CN4CCNCC4)ccc3o2)cc1OC | 25 (≈ 65.7 µM) | 0.4 | 50 (≈ 131 µM) | 72.2 | 10 (≈ 26.3 µM) | 45.38 | 0.525 | 25 (≈ 65.7 µM) | 54
COc1ccc(-c2cc(=O)c3cc(CN4CCOCC4)ccc3o2)cc1OC | 10 (≈ 26.2 µM) | 0.1 | 10 (≈ 26.2 µM) | 80.9 | 10 (≈ 26.2 µM) | 53.61 | 0.331 | 10 (≈ 26.2 µM) | 61.8
COc1ccc(-c2cc(=O)c3cc(CCl)ccc3o2)cc1 | 10 (≈ 33.3 µM) | – | > 100 | 38.7 | 50 (≈ 166 µM) | – | – | 10 (≈ 33.3 µM) | 32.2
OC(Cn1cncn1)(Cn1cncn1)c1ccc(F)cc1F [FLUCONAZOLE] | 6.25 (≈ 20.4 µM) | – | 6.25 (≈ 20.4 µM) | – | – | – | – | – | –
CC(C)Cc1ccc(C(C)C(=O)O)cc1 (stereo unspecified) [IBUPROFEN] | – | 0.9 | – | – | – | 65.06 | – | – | –
CCn1cc(C(=O)O)c(=O)c2cc(F)c(N3CCNCC3)cc21 [NORFLOXACIN] | – | – | – | – | 6.25 (≈ 19.6 µM) | – | – | 6.25 (≈ 19.6 µM) | –
